Assay results published in ChEMBL document CHEMBL1671788, “Discovery, synthesis, and structure-activity relationship development of a series of N-(4-acetamido)phenylpicolinamides as positive allosteric modulators of metabotropic glutamate receptor 4 (mGlu(4)) with CNS exposure in rats” (J Med Chem, 2011).
pEC50: −log10 of the molar value.

Tests used:
[1] = target: T1, Metabotropic glutamate receptor 4 (Homo sapiens, UniProt Q14833); assay: Positive allosteric modulation of human mGluR4 expressed in CHO cells coexpressing Gqi5 assessed as calcium mobilization relative to PHCCC; assay type: functional, cell-based
Method in brief: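 CHO cells stably expressing human mGlu4 with Gqi5 were plated at 30,000 cells/well and grown overnight. Cells were loaded with 1 µM Fluo-4 AM for 45 min at 37 °C in HBSS/HEPES/2.5 mM probenecid buffer. […] Ca2+ fluorescence was read (ex 470, em 540 nm). Curves were fitted with a four-parameter logistic; ≥3 independent runs in triplicate.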

[2] = target: Metabotropic glutamate receptor 4 (Rattus norvegicus) (UniProt P31423); assay: Positive allosteric modulation of rat mGluR4 expressed in CHO cells coexpressing Gqi5 assessed as calcium mobilization relative to PHCCC; assay type: functional, cell-based
[3] = target: Metabotropic glutamate receptor 4 (Rattus norvegicus) (UniProt P31423); assay: Positive allosteric modulation of rat mGluR4 expressed in CHO cells coexpressing Gqi5 assessed as potentiation of glutamate-induced calcium mobilization; assay type: functional, cell-based
[4] = target: T1, Metabotropic glutamate receptor 4; assay: Positive allosteric modulation of human mGluR4 expressed in CHO cells coexpressing Gqi5 assessed as calcium mobilization; assay type: functional, cell-based; conditions: for pEC50: read-out: EC50; for EC50: cho
Cytochrome P450 2C9 = Cytochrome P450 2C9 (Homo sapiens, UniProt P11712); assay: Inhibition of human CYP2C9
Method in brief: (§1)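 Human liver microsomes (final 0.1 mg/mL) in 0.1 M potassium phosphate, pH 7.4, with a probe cocktail: phenacetin 10 µM (1A2), diclofenac 5 µM (2C9), dextromethorphan 5 µM (2D6) and midazolam 2 µM (3A4). Compound at 100 nM–30 µM final, in duplicate, preincubated 15 min at 37 °C. NADPH (1 mM) reaction ran 8 min, was quenched with cold acetonitrile, and read by LC/MS/MS (MRM). IC50 determined.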

Plasma [5] = assay: Cmax in Sprague-Dawley rat plasma at 10 mg/kg, sc; assay type: ADME, organism-based; parameters: dose 10 mg/kg, route subcutaneous; conditions: in vivo
Method in brief: (§2)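 Rats dosed subcutaneously at 10 mg/kg as a 10% tween 80 microsuspension. […] In vivo samples were quantified by LC/MS/MS (ESI, positive-mode MRM) after gradient elution on a C18 column.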

Cytochrome P450 2D6 = Cytochrome P450 2D6 (Homo sapiens, UniProt P10635); assay: Inhibition of human CYP2D6; method in brief: as §1
[6] = Plasma protein binding in Sprague-Dawley rat; assay type: ADME, cell-free; conditions: read-out: PPB
Method in brief: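 Equilibrium dialysis of compound spiked into rat plasma against 25 mM phosphate buffer, pH 7.4. Dialysis ran 4 h at 37 °C with shaking. Both chambers were matrix-matched, extracted with cold acetonitrile and quantified by LC/MS/MS. Triplicate within one plate.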

Plasma [7] = assay: AUC in Sprague-Dawley rat brain at 10 mg/kg, sc; assay type: ADME, organism-based; parameters: dose 10 mg/kg, route subcutaneous; conditions: in vivo
in vivo = conditions: Sprague-Dawley, rat, sc, 10 mg/kg
Cytochrome P450 1A2 = target: T2, Cytochrome P450 1A2 (Homo sapiens, UniProt P05177); assay: Inhibition of human CYP1A2; method in brief: as §1
T2 sequence (P05177 whole entry): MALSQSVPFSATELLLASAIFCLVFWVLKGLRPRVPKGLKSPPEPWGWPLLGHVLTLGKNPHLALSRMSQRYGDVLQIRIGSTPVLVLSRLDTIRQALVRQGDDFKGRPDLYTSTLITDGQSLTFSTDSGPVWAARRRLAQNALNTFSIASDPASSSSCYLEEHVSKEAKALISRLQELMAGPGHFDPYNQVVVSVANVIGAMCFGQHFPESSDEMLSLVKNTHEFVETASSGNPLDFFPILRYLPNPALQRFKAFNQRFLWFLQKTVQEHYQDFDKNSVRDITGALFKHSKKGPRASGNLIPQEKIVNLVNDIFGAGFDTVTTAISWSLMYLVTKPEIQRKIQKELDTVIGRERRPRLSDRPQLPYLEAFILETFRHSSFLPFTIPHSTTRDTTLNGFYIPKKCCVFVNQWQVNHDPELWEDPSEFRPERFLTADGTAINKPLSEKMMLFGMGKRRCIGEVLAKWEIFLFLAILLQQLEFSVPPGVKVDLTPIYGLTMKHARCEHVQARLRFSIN

[8] = target: Metabotropic glutamate receptor 4 (Rattus norvegicus, UniProt P31423); assay: Positive allosteric modulation of rat mGluR4 expressed in CHO cells coexpressing Gqi5 assessed as calcium mobilization; assay type: functional, cell-based; conditions: for pEC50: read-out: EC50; for EC50: cho
[9] = Cmax in Sprague-Dawley rat brain at 10 mg/kg, sc; assay type: ADME, organism-based; parameters: dose 10 mg/kg, route subcutaneous; method in brief: as §2
[10] = AUC in Sprague-Dawley rat plasma at 10 mg/kg, sc; assay type: ADME, organism-based; parameters: dose 10 mg/kg, route subcutaneous
Cytochrome P450 3A4 = Cytochrome P450 3A4 (Homo sapiens, UniProt P08684); assay: Inhibition of human CYP3A4; method in brief: as §1
Chain of Cytochrome P450 3A4 (P08684 whole entry): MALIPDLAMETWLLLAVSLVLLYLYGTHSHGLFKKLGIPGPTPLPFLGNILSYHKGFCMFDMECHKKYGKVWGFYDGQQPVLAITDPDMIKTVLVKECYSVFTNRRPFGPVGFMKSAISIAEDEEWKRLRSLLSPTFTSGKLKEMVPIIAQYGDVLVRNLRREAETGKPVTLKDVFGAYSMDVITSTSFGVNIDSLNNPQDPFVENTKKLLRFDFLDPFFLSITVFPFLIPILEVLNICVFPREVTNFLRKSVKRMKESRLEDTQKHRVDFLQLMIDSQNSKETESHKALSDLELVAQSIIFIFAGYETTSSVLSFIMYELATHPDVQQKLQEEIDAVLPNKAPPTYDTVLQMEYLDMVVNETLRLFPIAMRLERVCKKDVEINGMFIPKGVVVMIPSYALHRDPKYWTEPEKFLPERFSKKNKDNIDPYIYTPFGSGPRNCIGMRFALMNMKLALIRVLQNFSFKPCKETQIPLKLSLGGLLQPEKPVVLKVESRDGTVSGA

Chain of Metabotropic glutamate receptor 4 (Rattus norvegicus, UniProt P31423) (P31423 whole entry): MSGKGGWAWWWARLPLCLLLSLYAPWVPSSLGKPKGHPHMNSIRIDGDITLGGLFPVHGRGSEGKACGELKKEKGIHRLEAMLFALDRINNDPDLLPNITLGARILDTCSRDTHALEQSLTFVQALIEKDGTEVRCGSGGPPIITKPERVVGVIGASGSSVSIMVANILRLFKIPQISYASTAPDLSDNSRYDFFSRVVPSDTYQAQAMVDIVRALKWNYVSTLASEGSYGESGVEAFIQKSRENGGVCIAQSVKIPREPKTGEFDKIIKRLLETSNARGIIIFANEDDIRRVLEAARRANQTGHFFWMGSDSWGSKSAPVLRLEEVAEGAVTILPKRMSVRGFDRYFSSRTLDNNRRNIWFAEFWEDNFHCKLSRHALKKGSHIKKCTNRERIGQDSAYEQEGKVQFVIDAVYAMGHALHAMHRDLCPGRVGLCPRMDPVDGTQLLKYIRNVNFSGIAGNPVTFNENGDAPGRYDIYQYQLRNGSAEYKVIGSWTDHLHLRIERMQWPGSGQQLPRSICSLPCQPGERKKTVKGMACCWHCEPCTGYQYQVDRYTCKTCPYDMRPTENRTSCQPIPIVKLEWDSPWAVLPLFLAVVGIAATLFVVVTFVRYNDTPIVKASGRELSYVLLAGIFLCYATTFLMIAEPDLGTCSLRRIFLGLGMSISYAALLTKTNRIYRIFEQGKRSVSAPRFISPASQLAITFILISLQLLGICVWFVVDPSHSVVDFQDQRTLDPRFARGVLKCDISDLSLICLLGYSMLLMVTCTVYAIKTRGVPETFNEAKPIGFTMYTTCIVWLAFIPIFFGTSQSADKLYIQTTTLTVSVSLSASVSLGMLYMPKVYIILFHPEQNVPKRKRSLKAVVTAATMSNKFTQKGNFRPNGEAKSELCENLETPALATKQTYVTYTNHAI
Chain of Metabotropic glutamate receptor 4 (Rattus norvegicus) (P31423 whole entry): as above
T1 sequence (Q14833 whole entry): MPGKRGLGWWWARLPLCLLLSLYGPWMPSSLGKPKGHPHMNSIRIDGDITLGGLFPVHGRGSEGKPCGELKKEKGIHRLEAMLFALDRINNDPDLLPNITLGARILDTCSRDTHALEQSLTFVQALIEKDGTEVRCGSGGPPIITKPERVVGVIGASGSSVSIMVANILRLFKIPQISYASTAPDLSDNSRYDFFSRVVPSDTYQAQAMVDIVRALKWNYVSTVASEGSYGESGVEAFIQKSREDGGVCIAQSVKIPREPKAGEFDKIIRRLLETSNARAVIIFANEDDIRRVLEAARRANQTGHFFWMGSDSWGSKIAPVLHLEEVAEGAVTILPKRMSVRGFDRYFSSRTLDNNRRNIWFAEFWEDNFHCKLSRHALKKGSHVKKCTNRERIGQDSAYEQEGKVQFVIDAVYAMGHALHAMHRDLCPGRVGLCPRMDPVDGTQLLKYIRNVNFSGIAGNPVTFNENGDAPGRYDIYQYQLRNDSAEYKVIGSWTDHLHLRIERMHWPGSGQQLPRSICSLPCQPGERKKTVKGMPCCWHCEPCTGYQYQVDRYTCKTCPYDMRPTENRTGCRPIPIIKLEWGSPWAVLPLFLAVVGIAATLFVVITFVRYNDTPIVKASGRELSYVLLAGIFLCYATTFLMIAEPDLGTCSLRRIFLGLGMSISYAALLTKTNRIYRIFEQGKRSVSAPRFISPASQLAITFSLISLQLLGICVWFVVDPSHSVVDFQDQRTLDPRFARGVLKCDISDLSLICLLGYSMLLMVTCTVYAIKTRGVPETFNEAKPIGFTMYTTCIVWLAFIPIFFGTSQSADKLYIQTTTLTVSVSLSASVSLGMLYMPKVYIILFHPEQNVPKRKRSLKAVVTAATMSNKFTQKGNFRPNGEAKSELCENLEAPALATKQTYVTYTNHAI
Chain of Cytochrome P450 2D6 (P10635 whole entry): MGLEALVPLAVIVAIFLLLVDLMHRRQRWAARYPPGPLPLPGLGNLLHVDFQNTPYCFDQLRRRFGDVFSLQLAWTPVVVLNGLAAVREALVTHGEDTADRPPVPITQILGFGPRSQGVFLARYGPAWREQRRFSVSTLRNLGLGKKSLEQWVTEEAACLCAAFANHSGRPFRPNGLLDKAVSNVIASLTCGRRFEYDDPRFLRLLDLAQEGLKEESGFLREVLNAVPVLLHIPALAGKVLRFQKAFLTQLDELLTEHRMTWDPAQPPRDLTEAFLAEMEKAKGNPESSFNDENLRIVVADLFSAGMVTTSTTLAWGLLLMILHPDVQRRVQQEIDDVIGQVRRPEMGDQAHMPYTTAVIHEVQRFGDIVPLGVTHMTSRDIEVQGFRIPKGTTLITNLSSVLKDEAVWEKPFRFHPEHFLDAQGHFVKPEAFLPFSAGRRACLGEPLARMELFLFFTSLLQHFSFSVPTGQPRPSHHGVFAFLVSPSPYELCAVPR
Chain of Cytochrome P450 2C9 (P11712 whole entry): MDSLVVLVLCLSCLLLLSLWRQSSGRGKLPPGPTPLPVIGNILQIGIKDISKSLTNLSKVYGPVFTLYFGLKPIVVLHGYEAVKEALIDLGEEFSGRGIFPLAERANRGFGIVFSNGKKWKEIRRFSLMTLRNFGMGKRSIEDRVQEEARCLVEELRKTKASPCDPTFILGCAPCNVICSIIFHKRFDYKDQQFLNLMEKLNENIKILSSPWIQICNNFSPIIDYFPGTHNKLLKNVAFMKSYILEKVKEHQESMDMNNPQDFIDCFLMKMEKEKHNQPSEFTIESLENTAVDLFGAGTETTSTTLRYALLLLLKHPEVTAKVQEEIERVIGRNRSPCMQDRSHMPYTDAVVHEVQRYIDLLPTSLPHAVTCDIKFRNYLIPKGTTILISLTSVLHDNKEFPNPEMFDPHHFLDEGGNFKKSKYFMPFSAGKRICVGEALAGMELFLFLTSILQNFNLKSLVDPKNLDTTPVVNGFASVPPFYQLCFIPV

SMILES	Activity [1] [%]	Activity [2] [%]	pEC50 [4]	pEC50 [8]	also measured
O=C(Nc1ccc(NC(=O)c2ccccc2Cl)c(F)c1)c1ccccn1	59.7	91.4	–	–	fold change (FC) [3]: 4.6
Cc1ccccc1C(=O)Nc1ccc(NC(=O)c2ccccn2)cc1Cl	72.5	123	6.02	6.04	INH (Cytochrome P450 2C9): 14.1 µM; Cmax (Plasma [5]): 219.2 ng/mL; INH (Cytochrome P450 2D6): 12 µM; fold change (FC) [3]: 9.6; fraction unbound [6]: < 0.005; AUC (Plasma [7]): 155.4 ng·h/g; Tmax (in vivo): 30 min; INH (Cytochrome P450 1A2): > 10 µM; Cmax [9]: 59.4 ng/g; AUC(0-t) [10]: 766 ng·h/mL; INH (Cytochrome P450 3A4): > 30 µM
O=C(Nc1ccc(NC(=O)c2ccc(F)cc2F)c(Cl)c1)c1ccccn1	24.6	43.5	–	5.68	EC50 [4]: Not Active
O=C(Nc1ccccc1)[C@]12C[C@H]1/C(=N\O)c1ccccc1O2	–	–	–	5.55	–
O=C(Nc1ccc(NC(=O)C2CCCCC2)c(Cl)c1)c1ccccn1	59.2	106	6.37	6.23	–
COc1cc(NC(=O)c2nccs2)ccc1NC(=O)c1ccccc1Cl	77.6	134	6.20	6.42	fold change (FC) [3]: 32.2; fraction unbound [6]: < 0.005
COc1cc(NC(=O)c2ccccn2)ccc1NC(=O)c1ccccc1Cl	79.4	147	–	–	INH (Cytochrome P450 2C9): 14.3 µM; Cmax (Plasma [5]): 265 ng/mL; INH (Cytochrome P450 2D6): 12.8 µM; fold change (FC) [3]: 72; fraction unbound [6]: < 0.005; AUC (Plasma [7]): 312 ng·h/g; Tmax (in vivo): 60 min; INH (Cytochrome P450 1A2): > 30 µM; Cmax [9]: 69.1 ng/g; AUC(0-t) [10]: 938 ng·h/mL; INH (Cytochrome P450 3A4): > 30 µM
COc1cc(NC(=O)c2ccc(-c3ccccc3)o2)ccc1NC(=O)c1ccccc1Cl	16.3	16.3	–	–	EC50 [4]: Not Active; EC50 [8]: Not Active
COc1cc(NC(=O)c2ccncn2)ccc1NC(=O)c1ccccc1Cl	77.9	133	5.88	6.05	–
O=C(Nc1ccc(NC(=O)c2ccccc2Cl)c(C(F)(F)F)c1)c1ccccn1	69.5	102	5.68	5.63	–
O=C(Nc1ccc(NC(=O)c2ccc(F)cc2Cl)c(Cl)c1)c1ccccn1	61.1	119	6.94	6.77	fold change (FC) [3]: 6.7
COc1cc(NC(=O)c2cnccn2)ccc1NC(=O)c1ccccc1Cl	74.3	112	5.75	5.95	–
COc1cc(NC(=O)c2ccc(Br)o2)ccc1NC(=O)c1ccccc1Cl	87	125	5.84	6.00	–
Cn1c(C(=O)Nc2ccc(NC(=O)c3ccccn3)cc2Cl)cc2ccccc21	49.9	87.1	5.33	5.53	–
O=C(Nc1ccc(NC(=O)c2ccccn2)cc1Cl)c1cc(Cl)cc(Cl)c1	37.4	61	5.67	5.63	–
COc1cc(NC(=O)c2cccs2)ccc1NC(=O)c1ccccc1Cl	63.4	96.7	–	–	–

SMILES	Activity [1] [%]	Activity [2] [%]	pEC50 [4]	pEC50 [8]	also measured
O=C(Nc1ccc(NC(=O)c2ccc(-c3ccccc3)o2)c(Cl)c1)c1ccccn1	24.9	45.6	–	5.47	EC50 [4]: Not Active
O=C(Nc1ccc(NC(=O)c2nccs2)c(Cl)c1)c1ccccn1	61.5	106	6.39	6.27	fold change (FC) [3]: 6
CC(C)C(=O)Nc1ccc(NC(=O)c2ccccn2)cc1Cl	60	109	5.37	5.32	–
O=C(Nc1ccc(NC(=O)c2cccs2)c(Cl)c1)c1ccccn1	57.8	93.8	5.98	5.95	–
O=C(Nc1ccc(NC(=O)c2ccccn2)cc1Cl)c1ccccc1	37.9	74.2	6.44	6.29	–
COc1cc(NC(=O)C2CCCCC2)ccc1NC(=O)c1ccccc1Cl	26.9	43.2	5.95	5.82	–
O=C(Nc1ccc(NC(=O)c2cncs2)c(Cl)c1)c1ccccn1	86.7	125	5.66	5.76	–
COc1cc(NC(=O)c2ccco2)ccc1NC(=O)c1ccccc1Cl	62.7	122	6.01	6.00	–
O=C(Nc1ccc2c(ccn2C(=O)c2ccccn2)c1)c1ccccc1Cl	21.1	17.6	–	–	EC50 [4]: Not Active; EC50 [8]: Not Active
COc1ccccc1C(=O)Nc1ccc(NC(=O)c2ccccn2)cc1Cl	16.4	19	–	–	EC50 [4]: Not Active; EC50 [8]: Not Active
COc1ccccc1C(=O)n1ccc2cc(NC(=O)c3ccccn3)ccc21	91.3	107	5.85	5.87	fold change (FC) [3]: 5.9; fraction unbound [6]: < 0.005
COc1cc(NC(=O)C2CCCO2)ccc1NC(=O)c1ccccc1Cl (stereo not drawn)	21.3	27.1	–	< 5.00	EC50 [4]: Not Active
O=C(Nc1ccc(NC(=O)c2ccccc2F)c(Cl)c1)c1ccccn1	34.5	71.6	5.62	5.36	–
O=C(Nc1ccc2c(ccn2C(=O)c2ccc(F)cc2Cl)c1)c1ccccn1	71.7	104	5.85	5.78	–
O=C(Nc1ccc(NC(=O)c2ccccc2Cl)cc1)c1ccccn1	33.6	49.6	5.79	5.65	–
COc1cc(NC(=O)c2cscn2)ccc1NC(=O)c1ccccc1Cl	86.8	132	6.07	6.12	–
